According to ChEMBL document CHEMBL1139013, “Synthesis and biological evaluation of novel 9-substituted-8-hydroxyadenine derivatives as potent interferon inducers” (J Med Chem, 2006):

Assays:
Splenocyte [1] = test: Induction of IFN in C3H/HeJ mouse splenocytes at 3 nM; assay type: functional
In short: (§1)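 Mouse splenocytes are suspended at 2 × 10⁶ cells/mL in MEM with 5% fetal calf serum, penicillin and streptomycin. They are mixed 1:1 with compound (DMSO stock diluted 500-fold in medium) and cultured 18 h at 37 °C in 5% CO₂. Supernatants are filter-sterilized and stored at -80 °C. IFN (IU/mL) is measured by L929/vesicular stomatitis virus bioassay.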

Splenocyte [2] = test: Induction of IFN in C3H/HeJ mouse splenocytes at 10 nM; assay type: functional; in short: as §1
Splenocyte [3] = test: Induction of IFN in C3H/HeJ mouse splenocytes at 30 nM; assay type: functional; in short: as §1
Splenocyte [4] = test: Induction of IFN in C3H/HeJ mouse splenocytes at 100 nM; assay type: functional; in short: as §1
Mus musculus [5] = test: Induction of IFN in BALB/c mice at 0.1 mg/kg, po; assay type: functional
Mus musculus [6] = test: Induction of IFN in BALB/c mice at 0.3 mg/kg, po; assay type: functional
Splenocyte [7] = test: Induction of IFN in C3H/HeJ mouse splenocytes at 1 nM; assay type: functional; in short: as §1
Cynomolgus monkey [8] = test: Induction of IFN in cynomolgus monkey at 0.1 mg/kg, po; assay type: functional, Macaca fascicularis
Cynomolgus monkey [9] = test: Induction of IFN in cynomolgus monkey at 0.3 mg/kg, po; assay type: functional, Macaca fascicularis
Cynomolgus monkey [10] = test: Induction of IFN in cynomolgus monkey at 1 mg/kg, po; assay type: functional, Macaca fascicularis
Mustela putorius furo [11] = test: Emetic activities in ferret at 0.3 mg/kg, po; assay type: organism-based; design: dose 0.3 mg/kg, route oral; details: in vivo
In short: (§2)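 Oral dosing of male ferrets (4 months old) with compound in 0.5% sodium carboxymethyl cellulose vehicle; doses 0.3-30 mg/kg, 5 animals per group. Animals housed singly, video-recorded continuously for 6 h. Tapes scored afterwards for presence or absence of vomiting; reported as number vomiting per group.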

Mustela putorius furo [12] = test: Emetic activities in ferret at 3 mg/kg, po; assay type: organism-based; design: dose 3 mg/kg, route oral; details: in vivo; in short: as §2
Mustela putorius furo [13] = test: Emetic activities in ferret at 30 mg/kg, po; assay type: organism-based; design: dose 30 mg/kg, route oral; details: in vivo; in short: as §2
[14] = Cmax in ferret at 3 mg/kg, po; assay type: ADME, organism-based, Mustela putorius furo; design: dose 3 mg/kg, route oral; details: in vivo
In short: (§3)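 Male ferrets, 4 months old, dosed orally with compound suspended in 0.5% sodium carboxymethyl cellulose. Blood (0.5 mL) drawn from jugular vein; serum separated at 1630g, 10 min, 4 °C, stored at -20 °C. Compound concentration measured by HPLC; maximum concentration reported in ng/mL.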

[15] = Cmax in ferret at 30 mg/kg, po; assay type: ADME, organism-based, Mustela putorius furo; design: dose 30 mg/kg, route oral; details: in vivo; in short: as §3

Row | SMILES | Activity (Splenocyte [1]) [IU/ml] | Activity (Splenocyte [2]) [IU/ml] | Activity (Splenocyte [3]) [IU/ml] | Activity (Splenocyte [4]) [IU/ml] | Activity (Mus musculus [5]) [IU/ml] | Activity (Mus musculus [6]) [IU/ml] | Activity (Splenocyte [7]) [IU/ml] | Activity (Cynomolgus monkey [8]) [IU/ml] | Activity (Cynomolgus monkey [9]) [IU/ml] | Activity (Cynomolgus monkey [10]) [IU/ml] | Activity (Mustela putorius furo [11]) | Activity (Mustela putorius furo [12]) | Activity (Mustela putorius furo [13]) | Cmax [14] [ng/mL] | Cmax [15] [ng/mL]
1 | CCCCNc1nc(N)c2nc(O)n(Cc3ccc(Cl)nc3)c2n1 | 5.6 | 6.8 | 2.6 | 1.5 | 811 | 1826 | <0.5 | 0 | 19 | 3602 | Not Active | Not Active | Not Active | 20.1 | 275
2 | CCCCNc1nc(N)c2nc(O)n(Cc3ccc(C)nc3)c2n1 | 4.4 | 7.8 | 3.7 | 1.4 | 393 | 1891 | <0.5 | 121 | 591 | 34810 | Not Active | Not Active | Not Active | 20.8 | 1020
3 | CCCCNc1nc(N)c2nc(O)n(Cc3ccc(OC)nc3)c2n1 | 8.2 | 13.4 | 3 | 1 | 375 | 1920 | <0.5 | 3 | 244 | 17422 | Not Active | Not Active | Not Active | 109 | 1200
